Assay results: ChEMBL document CHEMBL4052759, “Discovery of DS79182026: A potent orally active hepcidin production inhibitor” (Bioorg Med Chem Lett, 2017)
Values belong to the compound of their own block, whether it stands above or below them.

What was measured:
[1] = Clearance in C57BL/6J mouse at 30 mg/kg, iv by LC-MS/MS analysis; format: ADME, organism-based; settings: in vivo
How it was run: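 C57BL/6J mice got a single 30 mg/kg intravenous dose as a solution in 92 mM SBE7-β-CyD. The value is the average of two animals.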

[2] = biological target: Tyrosine-protein kinase Srms (Homo sapiens) (UniProt Q9H3Y6); experiment: Inhibition of SRM (SRMS) (unknown origin) at 0.45 uM relative to control
[3] = tested on: Receptor-type tyrosine-protein kinase FLT3 (Homo sapiens), P36888 [D835Y]; experiment: Inhibition of Flt3 D835Y mutant (unknown origin) at 0.45 uM relative to control
[4] = biological target: Dual specificity tyrosine-phosphorylation-regulated kinase 4 (Homo sapiens) (UniProt Q9NR20); experiment: Inhibition of DYRK4 (unknown origin) at 0.45 uM relative to control
[5] = biological target: Protein kinase C beta (Homo sapiens) (UniProt P05771); experiment: Inhibition of PKC-beta1 (unknown origin) at 0.45 uM relative to control
[6] = biological target: Maternal embryonic leucine zipper kinase (Homo sapiens) (UniProt Q14680); experiment: Inhibition of MELK (unknown origin) at 0.45 uM relative to control
[7] = biological target: Calcium/calmodulin-dependent protein kinase type II subunit gamma (Homo sapiens) (UniProt Q13555); experiment: Inhibition of CaMK2-gamma (unknown origin) at 0.45 uM relative to control
[8] = biological target: SRSF protein kinase 2 (Homo sapiens) (UniProt P78362); experiment: Inhibition of SRPK2 (unknown origin) at 0.45 uM relative to control
[9] = biological target: Serine/threonine-protein kinase BRSK2 (Homo sapiens) (UniProt Q8IWQ3); experiment: Inhibition of BRSK2 (unknown origin) at 0.45 uM relative to control
[10] = biological target: Mitogen-activated protein kinase 3 (Homo sapiens) (UniProt P27361); experiment: Inhibition of Erk1 (unknown origin) at 0.45 uM relative to control
[11] = biological target: Tyrosine-protein kinase TXK (Homo sapiens) (UniProt P42681); experiment: Inhibition of TXK (unknown origin) at 0.45 uM relative to control
[12] = biological target: Tyrosine-protein kinase Lyn (Homo sapiens) (UniProt P07948); experiment: Inhibition of LYN (unknown origin) at 0.45 uM relative to control
[13] = biological target: STE20-like serine/threonine-protein kinase (Homo sapiens) (UniProt Q9H2G2); experiment: Inhibition of SLK (unknown origin) at 0.45 uM relative to control
[14] = tested on: Tyrosine-protein kinase ABL1 (Homo sapiens), P00519 [Y253F]; experiment: Inhibition of ABL1 Y253F mutant (unknown origin) at 0.45 uM relative to control
[15] = biological target: Casein kinase I isoform epsilon (Homo sapiens) (UniProt P49674); experiment: Inhibition of CK1-epsilon (unknown origin) at 0.45 uM relative to control
[16] = biological target: Platelet-derived growth factor receptor alpha (Homo sapiens) (UniProt P16234); experiment: Inhibition of PDGFR alpha (unknown origin) at 0.49 uM relative to control
[17] = biological target: T1, MAP kinase-activated protein kinase 5 (Homo sapiens) (UniProt Q8IW41); experiment: Inhibition of PRAK (unknown origin) at 0.49 uM relative to control
T1 sequence (whole entry): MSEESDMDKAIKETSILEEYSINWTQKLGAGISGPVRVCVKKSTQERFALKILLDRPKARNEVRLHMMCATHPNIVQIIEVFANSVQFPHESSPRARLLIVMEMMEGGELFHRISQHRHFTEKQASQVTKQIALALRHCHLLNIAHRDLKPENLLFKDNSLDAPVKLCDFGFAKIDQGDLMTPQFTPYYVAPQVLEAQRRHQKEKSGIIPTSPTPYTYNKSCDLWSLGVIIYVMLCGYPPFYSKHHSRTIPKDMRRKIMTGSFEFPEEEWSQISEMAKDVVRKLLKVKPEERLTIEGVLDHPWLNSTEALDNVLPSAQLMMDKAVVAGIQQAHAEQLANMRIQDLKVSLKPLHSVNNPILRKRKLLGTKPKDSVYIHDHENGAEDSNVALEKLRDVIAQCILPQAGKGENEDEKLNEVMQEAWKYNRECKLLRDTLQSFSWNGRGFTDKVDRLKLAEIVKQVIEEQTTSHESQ

[18] = biological target: T2, Aurora kinase A (Homo sapiens) (UniProt O14965); experiment: Inhibition of AurA (unknown origin) at 0.49 uM relative to control
T2 sequence (whole entry): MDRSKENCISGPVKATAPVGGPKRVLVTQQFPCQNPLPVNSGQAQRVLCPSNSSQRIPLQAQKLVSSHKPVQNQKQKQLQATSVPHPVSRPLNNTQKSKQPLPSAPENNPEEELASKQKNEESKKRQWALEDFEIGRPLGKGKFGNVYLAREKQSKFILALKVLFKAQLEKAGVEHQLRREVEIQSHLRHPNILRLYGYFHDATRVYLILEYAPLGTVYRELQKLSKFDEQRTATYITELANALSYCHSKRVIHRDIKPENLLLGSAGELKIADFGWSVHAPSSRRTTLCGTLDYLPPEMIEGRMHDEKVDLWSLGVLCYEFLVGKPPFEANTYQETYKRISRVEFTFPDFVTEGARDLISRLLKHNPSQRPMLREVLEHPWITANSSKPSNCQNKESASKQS

[19] = biological target: Tyrosine-protein kinase Yes (Homo sapiens) (UniProt P07947); experiment: Inhibition of Yes (unknown origin) at 0.49 uM relative to control
[20] = biological target: Serine/threonine-protein kinase Chk2 (Homo sapiens) (UniProt O96017); experiment: Inhibition of CHK2 (unknown origin) at 0.49 uM relative to control
[21] = biological target: Testis-specific serine/threonine-protein kinase 1 (Homo sapiens) (UniProt Q9BXA7); experiment: Inhibition of TSSK1 (unknown origin) at 0.49 uM relative to control
[22] = biological target: Cytoplasmic tyrosine-protein kinase BMX (Homo sapiens) (UniProt P51813); experiment: Inhibition of BMX (unknown origin) at 0.49 uM relative to control
[23] = biological target: Receptor tyrosine-protein kinase erbB-4 (Homo sapiens) (UniProt Q15303); experiment: Inhibition of HER4 (unknown origin) at 0.49 uM relative to control
[24] = biological target: High affinity nerve growth factor receptor (Homo sapiens) (UniProt P04629); experiment: Inhibition of TRKA (unknown origin) at 0.49 uM relative to control
[25] = biological target: Ephrin type-A receptor 8 (Homo sapiens) (UniProt P29322); experiment: Inhibition of EPHA8 (unknown origin) at 0.49 uM relative to control
[26] = biological target: Serine/threonine-protein kinase 24 (Homo sapiens) (UniProt Q9Y6E0); experiment: Inhibition of MST3 (unknown origin) at 0.49 uM relative to control
[27] = biological target: Fibroblast growth factor receptor 3 (Homo sapiens) (UniProt P22607); experiment: Inhibition of FGFR3 (unknown origin) at 0.49 uM relative to control
[28] = biological target: Homeodomain-interacting protein kinase 4 (Homo sapiens) (UniProt Q8NE63); experiment: Inhibition of HIPK4 (unknown origin) at 0.49 uM relative to control

clearance [1]: 0.87 L/h/kg
SMILES: COC(=O)Nc1noc2cc(-c3c(-c4ccccn4)n[nH]c3C)ccc12

inhibition [2]: 9%
inhibition [3]: 89%
inhibition [4]: 2.7%
inhibition [5]: 7.7%
inhibition [6]: 38%
inhibition [7]: 3%
inhibition [8]: 0.3%
inhibition [9]: 13.3%
inhibition [10]: 1.3%
inhibition [11]: -0.7%
inhibition [12]: 32.3%
inhibition [13]: 62.3%
inhibition [14]: 76%
inhibition [15]: 2.7%
SMILES: Cc1n[nH]c(C)c1-c1ccc2c(NC(=O)c3ccc(N4CCN(C)CC4)cc3)n[nH]c2c1

inhibition [16]: 0.7%
inhibition [17]: -0.3%
inhibition [18]: 5.7%
inhibition [19]: -8%
inhibition [20]: 8%
inhibition [21]: 1%
inhibition [22]: -0.7%
inhibition [23]: -10%
inhibition [24]: 3.7%
inhibition [25]: -2.7%
inhibition [26]: 2.3%
inhibition [27]: -0.3%
inhibition [28]: 1.7%
SMILES: Cc1[nH]nc(C2CC2)c1-c1ccc2c(NC(=O)C3CC3)noc2c1
